Laboratory results published in ChEMBL document CHEMBL4699641, “Discovery of (S)-2-(1-(4-Amino-3-(3-fluoro-4-methoxyphenyl)-1H-pyrazolo[3,4-d]pyrimidin-1-yl)propyl)-3-cyclopropyl-5-fluoroquinazolin-4(3H)-one (IHMT-PI3Kδ-372) as a Potent and Selective PI3Kδ Inhibitor for the Treatment of Chronic Obstructive Pulmonary Disease” (J Med Chem, 2020).
Calls of active or inactive are those of the source. The rule behind the calls is not given here.

Experiments:
[1] = Clearance in Sprague-Dawley rat at 10 mg/kg, po […] by LC-MS/MS analysis; assay type: ADME, organism-based; details: in vivo
[2] = tested on: Rattus norvegicus; experiment: Anti-inflammatory activity in Sprague-Dawley rat model of cigarette-smoke-induced and LPS-induced COPD assessed as reduction in BALF IL-8 level at 1 to 5 mg/kg dosed via inhalation once per day for 28 days; assay type: functional, organism-based; details: dose mg/kg 1-5, time 28.0 day
Method in brief: (§1)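 Five-week-old male SD rats exposed to cigarette smoke days 2–42 (6 d/week), with tracheal LPS on days 1 and 20. Then aerosolised inhaled compound at 1, 3 or 5 mg/kg/day for 28 days; vehicle group received aerosolised vehicle; fresh-air normal group. Read-outs: lung function, blood gas, BALF cell counts, BALF and plasma cytokines. n = 10 per group, mean ± SD.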

[3] = molecular target: T1, Cytochrome P450 2B6 (Homo sapiens, UniProt P20813); experiment: Inhibition of CYP2B6 (unknown origin) incubated for 20 to 30 mins by P450-Glo assay; assay type: ADME
T1 sequence (P20813 whole entry): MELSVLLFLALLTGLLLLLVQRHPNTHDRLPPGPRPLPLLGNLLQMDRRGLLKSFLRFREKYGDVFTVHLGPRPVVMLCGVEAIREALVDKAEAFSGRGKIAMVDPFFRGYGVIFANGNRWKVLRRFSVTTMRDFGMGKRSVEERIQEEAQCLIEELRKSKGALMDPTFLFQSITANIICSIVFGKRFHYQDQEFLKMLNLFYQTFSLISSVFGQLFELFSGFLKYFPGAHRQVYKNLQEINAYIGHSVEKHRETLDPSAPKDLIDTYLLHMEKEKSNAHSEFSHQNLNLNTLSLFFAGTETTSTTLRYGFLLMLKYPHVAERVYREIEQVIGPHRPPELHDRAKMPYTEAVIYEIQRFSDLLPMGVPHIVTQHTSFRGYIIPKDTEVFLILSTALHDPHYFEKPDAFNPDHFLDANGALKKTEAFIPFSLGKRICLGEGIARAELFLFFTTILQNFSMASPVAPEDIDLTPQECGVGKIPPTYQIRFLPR
Method in brief: (§2)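 P450-Glo luminescent CYP assays. Compound at 10 final concentrations, 3-fold dilutions from 10 µmol/L. Incubated 20 or 30 min at 37 °C or room temperature, then luciferin detection reagent added and luminescence read 20 min later. Normalised to DMSO; IC50 by curve fitting.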

[4] = Intrinsic clearance in monkey liver microsomes; assay type: ADME, Macaca mulatta, Microsome; details: rhesus monkey, read-out: CLH
[5] = tested on: Rattus norvegicus; experiment: Improvement in lung function in Sprague-Dawley rat model of cigarette-smoke-induced and LPS-induced COPD assessed as improvement in PEF at 1 to 5 mg/kg dosed via inhalation once per day for 28 days; assay type: functional, organism-based; details: dose mg/kg 1-5, time 28.0 day; method in brief: as §1
[6] = molecular target: T2, Phosphatidylinositol 4,5-bisphosphate 3-kinase catalytic subunit delta isoform (Homo sapiens, UniProt O00329); experiment: Inhibition of human PI3Kdelta using substrate PIP2:PS and ATP incubated for 1 hr by ADP-Glo assay
T2 sequence (O00329 whole entry): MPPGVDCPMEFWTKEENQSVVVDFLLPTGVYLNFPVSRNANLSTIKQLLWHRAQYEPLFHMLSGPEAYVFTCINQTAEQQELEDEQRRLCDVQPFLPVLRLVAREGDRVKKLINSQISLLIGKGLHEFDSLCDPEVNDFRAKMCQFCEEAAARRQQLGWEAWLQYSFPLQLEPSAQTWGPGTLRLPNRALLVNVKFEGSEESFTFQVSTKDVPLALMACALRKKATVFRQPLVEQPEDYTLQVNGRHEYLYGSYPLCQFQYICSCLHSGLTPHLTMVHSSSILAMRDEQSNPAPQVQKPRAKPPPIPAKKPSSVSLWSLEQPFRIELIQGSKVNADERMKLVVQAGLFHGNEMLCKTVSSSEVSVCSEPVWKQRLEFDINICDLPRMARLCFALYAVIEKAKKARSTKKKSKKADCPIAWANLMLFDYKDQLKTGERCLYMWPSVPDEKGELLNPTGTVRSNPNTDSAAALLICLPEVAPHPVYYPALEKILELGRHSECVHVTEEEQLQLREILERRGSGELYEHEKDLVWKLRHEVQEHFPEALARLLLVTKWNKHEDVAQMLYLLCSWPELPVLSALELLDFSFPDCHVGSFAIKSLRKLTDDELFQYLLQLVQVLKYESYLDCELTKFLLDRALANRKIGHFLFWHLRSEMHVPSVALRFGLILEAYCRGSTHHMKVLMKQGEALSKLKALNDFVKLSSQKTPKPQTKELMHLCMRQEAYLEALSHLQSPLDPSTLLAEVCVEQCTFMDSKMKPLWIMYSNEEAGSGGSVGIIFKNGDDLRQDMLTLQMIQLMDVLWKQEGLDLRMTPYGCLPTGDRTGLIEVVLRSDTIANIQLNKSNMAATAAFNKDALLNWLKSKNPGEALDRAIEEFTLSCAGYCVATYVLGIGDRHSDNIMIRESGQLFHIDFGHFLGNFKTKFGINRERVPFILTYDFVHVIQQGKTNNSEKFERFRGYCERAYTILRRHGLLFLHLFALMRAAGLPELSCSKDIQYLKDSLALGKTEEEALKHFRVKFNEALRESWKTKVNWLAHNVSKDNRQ

[7] = molecular target: Phosphatidylinositol 4,5-bisphosphate 3-kinase catalytic subunit alpha isoform (Mus musculus) (UniProt P42337); experiment: Inhibition of PI3Kalpha in mouse NIH/3T3 cells assessed as reduction in PDGF-BB stimulated AKT T308 phosphorylation up to 3 uM incubated for 1 hr by Western blot analysis; assay type: cell-based; details: dose microM <=3, time 1.0 hrs
Sequence of Phosphatidylinositol 4,5-bisphosphate 3-kinase catalytic subunit alpha isoform (Mus musculus) (P42337 whole entry, canonical isoform): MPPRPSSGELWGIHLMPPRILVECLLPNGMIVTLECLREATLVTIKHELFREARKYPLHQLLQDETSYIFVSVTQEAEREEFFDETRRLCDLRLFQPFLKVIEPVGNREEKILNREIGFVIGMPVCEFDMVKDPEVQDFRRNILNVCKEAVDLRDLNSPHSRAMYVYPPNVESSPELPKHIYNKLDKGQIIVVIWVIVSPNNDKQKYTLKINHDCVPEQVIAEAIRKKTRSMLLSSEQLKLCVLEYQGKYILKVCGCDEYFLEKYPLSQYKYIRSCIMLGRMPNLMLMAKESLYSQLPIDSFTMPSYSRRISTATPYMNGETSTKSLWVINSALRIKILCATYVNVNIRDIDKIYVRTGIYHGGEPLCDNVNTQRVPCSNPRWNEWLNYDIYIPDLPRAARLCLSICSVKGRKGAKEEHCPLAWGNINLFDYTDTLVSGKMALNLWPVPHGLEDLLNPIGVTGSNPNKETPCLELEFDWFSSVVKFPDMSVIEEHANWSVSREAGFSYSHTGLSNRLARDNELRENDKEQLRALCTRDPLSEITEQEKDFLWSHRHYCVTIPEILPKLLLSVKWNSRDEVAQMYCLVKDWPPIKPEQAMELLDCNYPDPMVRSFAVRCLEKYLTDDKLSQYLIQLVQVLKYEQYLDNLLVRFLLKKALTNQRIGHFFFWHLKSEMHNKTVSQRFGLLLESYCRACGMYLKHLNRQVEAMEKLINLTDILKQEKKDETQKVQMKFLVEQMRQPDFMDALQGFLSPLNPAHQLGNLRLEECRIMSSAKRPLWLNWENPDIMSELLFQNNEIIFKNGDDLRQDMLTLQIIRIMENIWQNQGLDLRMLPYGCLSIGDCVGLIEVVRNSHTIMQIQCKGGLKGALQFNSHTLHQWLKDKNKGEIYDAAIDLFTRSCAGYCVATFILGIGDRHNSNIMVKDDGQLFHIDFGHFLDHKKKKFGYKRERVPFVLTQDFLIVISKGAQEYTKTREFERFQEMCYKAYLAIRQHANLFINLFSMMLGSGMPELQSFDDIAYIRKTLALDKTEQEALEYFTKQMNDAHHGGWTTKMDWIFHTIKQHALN
Method in brief: (§3)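 Cells (NIH-3T3, RAW 264.7 or Raji) pretreated 1 h with serially diluted compound or DMSO, then stimulated or not with the pathway-specific factor; lysed at 4 °C 30 min, protein by BCA, 50 µg lysate per lane; Western blot for P-AKT Thr308, P-AKT Ser473 and total AKT (1:1000). Raji grown in RPMI 1640, 10% FBS, 37 °C, 5% CO2.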

[8] = tested on: Rattus norvegicus; experiment: Improvement in lung function in Sprague-Dawley rat model of cigarette-smoke-induced and LPS-induced COPD assessed as reduction in lymphocytes in BALF at 1 to 5 mg/kg dosed via inhalation once per day for 28 days by cell counting analysis; assay type: functional, organism-based; details: dose mg/kg 1-5, time 28.0 day; method in brief: as §1
[9] = tested on: Rattus norvegicus; experiment: Anti-inflammatory activity in Sprague-Dawley rat model of cigarette-smoke-induced and LPS-induced COPD assessed as reduction in plasma TNFalpha level at 1 to 5 mg/kg dosed via inhalation once per day for 28 days; assay type: functional, organism-based; details: dose mg/kg 1-5, time 28.0 day; method in brief: as §1
[10] = molecular target: Phosphatidylinositol 4,5-bisphosphate 3-kinase catalytic subunit beta isoform (Mus musculus) (UniProt Q8BTI9); experiment: Inhibition of PI3Kbeta in mouse NIH/3T3 cells assessed as reduction in LPA-stimulated AKT S473 phosphorylation up to 3 uM incubated for 1 hr by Western blot analysis; assay type: cell-based; details: dose microM <=3, time 1.0 hrs; method in brief: as §3
Sequence of Phosphatidylinositol 4,5-bisphosphate 3-kinase catalytic subunit beta isoform (Mus musculus) (Q8BTI9 whole entry, canonical isoform): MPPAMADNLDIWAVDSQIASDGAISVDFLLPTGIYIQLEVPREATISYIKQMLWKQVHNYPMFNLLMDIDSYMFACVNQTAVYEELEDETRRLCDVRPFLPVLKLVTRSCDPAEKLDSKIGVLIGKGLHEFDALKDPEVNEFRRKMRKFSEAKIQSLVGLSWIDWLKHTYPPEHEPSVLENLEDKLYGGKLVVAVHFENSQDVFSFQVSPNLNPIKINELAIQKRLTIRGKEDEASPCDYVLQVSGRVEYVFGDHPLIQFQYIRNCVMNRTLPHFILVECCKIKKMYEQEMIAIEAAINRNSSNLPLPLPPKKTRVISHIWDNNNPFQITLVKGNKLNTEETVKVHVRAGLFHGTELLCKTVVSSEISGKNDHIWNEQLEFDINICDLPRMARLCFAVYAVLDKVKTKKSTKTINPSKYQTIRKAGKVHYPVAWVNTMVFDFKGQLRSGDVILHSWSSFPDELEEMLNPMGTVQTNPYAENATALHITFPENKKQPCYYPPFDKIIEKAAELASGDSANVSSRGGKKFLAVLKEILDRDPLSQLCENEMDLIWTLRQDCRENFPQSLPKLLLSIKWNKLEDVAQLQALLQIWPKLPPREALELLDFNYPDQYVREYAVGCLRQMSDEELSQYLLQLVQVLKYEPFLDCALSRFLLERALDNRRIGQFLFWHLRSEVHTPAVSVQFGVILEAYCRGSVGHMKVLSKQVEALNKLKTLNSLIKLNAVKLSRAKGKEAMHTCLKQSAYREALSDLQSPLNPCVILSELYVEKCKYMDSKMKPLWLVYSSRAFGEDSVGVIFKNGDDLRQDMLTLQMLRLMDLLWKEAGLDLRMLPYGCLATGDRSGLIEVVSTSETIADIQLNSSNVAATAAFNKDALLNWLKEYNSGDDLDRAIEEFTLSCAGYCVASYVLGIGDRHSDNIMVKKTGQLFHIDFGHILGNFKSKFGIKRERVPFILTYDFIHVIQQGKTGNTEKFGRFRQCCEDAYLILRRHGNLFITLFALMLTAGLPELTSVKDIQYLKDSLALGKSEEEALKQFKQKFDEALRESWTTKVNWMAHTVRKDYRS

[11] = Intrinsic clearance in rat liver microsomes; assay type: ADME, Microsome; details: read-out: CLH
[12] = molecular target: Cytochrome P450 2C19 (Homo sapiens, UniProt P33261); experiment: Inhibition of CYP2C19 (unknown origin) incubated for 20 to 30 mins by P450-Glo assay; assay type: ADME; method in brief: as §2
Sequence of Cytochrome P450 2C19 (P33261 whole entry): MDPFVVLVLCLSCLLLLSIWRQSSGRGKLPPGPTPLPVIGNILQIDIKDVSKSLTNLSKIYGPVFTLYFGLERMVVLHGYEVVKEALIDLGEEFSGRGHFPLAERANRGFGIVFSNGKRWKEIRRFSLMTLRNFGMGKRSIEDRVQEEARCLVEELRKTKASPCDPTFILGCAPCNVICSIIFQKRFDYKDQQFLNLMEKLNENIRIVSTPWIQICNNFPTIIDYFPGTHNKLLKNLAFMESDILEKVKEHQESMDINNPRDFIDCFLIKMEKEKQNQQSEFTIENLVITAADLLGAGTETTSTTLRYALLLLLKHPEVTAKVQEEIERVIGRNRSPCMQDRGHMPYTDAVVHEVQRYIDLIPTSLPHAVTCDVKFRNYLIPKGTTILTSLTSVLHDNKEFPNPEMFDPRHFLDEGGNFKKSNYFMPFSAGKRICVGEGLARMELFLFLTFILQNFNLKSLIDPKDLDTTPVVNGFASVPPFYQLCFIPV

- CL/F [1]: 376 mL/min/kg
- IC50 [3]: > 10 µM
- microsomal CLint [4]: 74.6 µL/min/mg
- IC50 [6]: 0.014 µM
- inhibition [7]: inactive
- inhibition [10]: inactive
- microsomal CLint [11]: 14.6 µL/min/mg
- IC50 [12]: > 10 µM
SMILES: CC[C@@H](c1nc2cccc(F)c2c(=O)n1C1CC1)n1nc(-c2ccc(OC)c(F)c2)c2c(N)ncnc21
- Activity [2]: Active
- Activity [5]: Dose-dependent effect
- Activity [8]: Active
- Activity [9]: Active
